Test results reported in PMC12676294 (ACS Omega, 2025).

Assay: Potentiometric titration: protonation constants of the ligands
Type: physicochemical
Details: T = 25.0 °C; I = 0.1 M KNO3
How it was run: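 Ligand (about 1 mM, 16 mL) with 5–9 mM HClO4 titrated with carbonate-free NaOH (about 0.1 M) under argon with stirring, at 25.0 ± 0.1 °C in 0.1 M KNO3. Glass electrode calibrated as an H+ concentration probe by Gran's method; pKw fixed at 13.78. Points accepted at drift <0.5 mV/min, pH 2–12, 55–130 points per dataset. Stepwise constants were refined from the titration curves.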

Stepwise protonation constant Log K, HL: 5.1 (1)
Structure (SMILES): NC(=O)CN1CCNC(=O)c2cccc(n2)C(=O)NCCN(CC(N)=O)CC1 [Py2am, 2-[9-(Carbamoylmethyl)-2,13-dioxo-3,6,9,12,18-pentaazabicyclo[12.3.1]octadeca-1(17),14(18),15-trien-6-yl]acetamide]
